Activity calls are given as the source filed them. The calls are words filed in the database; no cut-off is given here.
Assays:
HL-60(TB) = assay: Cytotoxicity against human HL-60(TB) cells; assay type: functional, cell-based
Summary of the method: (§1)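 Human colon cancer and leukaemia line panel. Compounds tested from 10^-4 to 10^-8 M, and IC50 values determined.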

KM12 = assay: Cytotoxicity against human KM12 cells; assay type: functional, cell-based; summary of the method: as §1
HCT-15 = assay: Cytotoxicity against human HCT15 cells; assay type: functional, cell-based; summary of the method: as §1
HSC-2 [1] = assay: Cytotoxicity against human HSC2 cells after 48 hrs; assay type: functional; settings: HSC-2, 48 h
Summary of the method: (§2)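 Human HSC-2, HSC-3, HSC-4 squamous carcinoma and HL-60 promyelocytic leukaemia cells incubated with compound for 48 h. CC50, the concentration killing 50% of cells, read from a dose–response curve.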

L1210 = assay: Growth inhibition of mouse L1210 cells; assay type: functional, cell-based
[2] = biological target: T1, ATP-dependent translocase ABCB1 (Homo sapiens, UniProt P08183); assay: Inhibition of human MDR1-mediated multidrug resistant in mouse L5178Y cells at 4 uM treated 10 mins before rhodamine 123 challenge measured after 20 mins relative to control; assay type: cell-based
T1 sequence (P08183 whole entry): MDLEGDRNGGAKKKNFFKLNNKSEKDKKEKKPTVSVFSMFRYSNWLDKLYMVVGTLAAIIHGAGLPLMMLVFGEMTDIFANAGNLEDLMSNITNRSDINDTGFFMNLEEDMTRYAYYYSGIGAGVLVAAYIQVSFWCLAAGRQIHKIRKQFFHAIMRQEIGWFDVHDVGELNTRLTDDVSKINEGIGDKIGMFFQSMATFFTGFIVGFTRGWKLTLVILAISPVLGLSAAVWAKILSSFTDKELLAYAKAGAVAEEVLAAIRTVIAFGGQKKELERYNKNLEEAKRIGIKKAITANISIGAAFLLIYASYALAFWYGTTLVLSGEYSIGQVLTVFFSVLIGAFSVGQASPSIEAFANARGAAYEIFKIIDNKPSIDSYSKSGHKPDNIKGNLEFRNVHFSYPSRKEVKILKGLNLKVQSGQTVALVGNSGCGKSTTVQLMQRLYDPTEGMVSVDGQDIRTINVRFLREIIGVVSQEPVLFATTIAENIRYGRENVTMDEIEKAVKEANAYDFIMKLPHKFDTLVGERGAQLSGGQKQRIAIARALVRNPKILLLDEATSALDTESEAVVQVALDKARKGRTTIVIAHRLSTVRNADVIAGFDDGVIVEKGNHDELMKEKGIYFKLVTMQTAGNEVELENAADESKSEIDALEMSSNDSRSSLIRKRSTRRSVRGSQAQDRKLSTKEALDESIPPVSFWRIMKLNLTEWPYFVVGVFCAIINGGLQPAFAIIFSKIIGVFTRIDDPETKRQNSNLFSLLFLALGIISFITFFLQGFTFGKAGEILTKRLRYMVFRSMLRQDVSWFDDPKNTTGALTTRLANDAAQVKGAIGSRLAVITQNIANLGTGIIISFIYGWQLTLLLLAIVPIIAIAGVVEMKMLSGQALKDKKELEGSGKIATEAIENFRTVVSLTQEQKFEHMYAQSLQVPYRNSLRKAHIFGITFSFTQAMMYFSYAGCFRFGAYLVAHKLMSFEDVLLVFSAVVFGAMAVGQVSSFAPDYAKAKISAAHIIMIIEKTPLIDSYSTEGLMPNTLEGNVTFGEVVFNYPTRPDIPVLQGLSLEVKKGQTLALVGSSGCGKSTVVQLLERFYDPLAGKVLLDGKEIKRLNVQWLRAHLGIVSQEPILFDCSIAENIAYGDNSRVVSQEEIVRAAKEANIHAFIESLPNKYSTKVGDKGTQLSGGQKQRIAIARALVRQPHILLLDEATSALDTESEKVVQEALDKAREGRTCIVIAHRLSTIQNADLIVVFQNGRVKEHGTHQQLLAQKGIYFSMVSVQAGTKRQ
Summary of the method: (§3)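 Compounds in DMSO were added at room temperature to mdr1-transfected and parental L5178Y cells. After 10 min, rhodamine 123 was added, followed by 20 min at 37 °C. Cellular rhodamine fluorescence was measured and expressed as fluorescence activity ratio (FAR); FAR >1 indicates MDR reversal.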

HSC-4 [3] = assay: Selectivity index, ratio of CC50 for human normal cells to CC50 for human HSC4 cells; assay type: functional
CCRF-CEM = assay: Growth inhibition of human CEM cells; assay type: functional, cell-based
HCT-116 = assay: Cytotoxicity against human HCT116 cells; assay type: functional, cell-based; summary of the method: as §1
HCC 2998 = assay: Cytotoxicity against human HCC2998 cells; assay type: functional, cell-based; summary of the method: as §1
[4] = Cytotoxicity against human HGF cells after 48 hrs; assay type: cell-based
Summary of the method: (§4)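 Cells were exposed to a dose range for 48 h, following a literature method. CC50 was read from the dose–response curve.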

COLO 205 = assay: Cytotoxicity against human COLO205 cells; assay type: functional, cell-based; summary of the method: as §1
HSC-2 [5] = assay: Selectivity index, ratio of CC50 for human normal cells to CC50 for human HSC2 cells; assay type: functional
RPMI-8226 = assay: Cytotoxicity against human RPMI8226 cells; assay type: functional, cell-based; summary of the method: as §1
HL-60 [6] = assay: Cytotoxicity against human HL60 cells after 48 hrs; assay type: functional; settings: HL-60, 48 h; summary of the method: as §2
HL-60 [7] = assay: Selectivity index, ratio of CC50 for human normal cells to CC50 for human HL60 cells; assay type: functional
HSC-3 [8] = assay: Selectivity index, ratio of CC50 for human normal cells to CC50 for human HSC3 cells; assay type: functional
[9] = biological target: T1, ATP-dependent translocase ABCB1; assay: Inhibition of human MDR1-mediated multidrug resistant in mouse L5178Y cells at 40 uM treated 10 mins before rhodamine 123 challenge measured after 20 mins relative to control; assay type: cell-based; summary of the method: as §3
K562 = assay: Cytotoxicity against human K562 cells; assay type: functional, cell-based; summary of the method: as §1
SW-620 = assay: Cytotoxicity against human SW620 cells; assay type: functional, cell-based; summary of the method: as §1
MOLT-4 = assay: Growth inhibition of human Molt4/C8 cells; assay type: functional, cell-based
[10] = Cytotoxicity against human HPLF cells after 48 hrs; assay type: cell-based; summary of the method: as §4
HT-29 = assay: Cytotoxicity against human HT-29 cells; assay type: functional, cell-based; summary of the method: as §1
HSC-4 [11] = assay: Cytotoxicity against human HSC4 cells after 48 hrs; assay type: functional; settings: HSC-4, 48 h; summary of the method: as §2
HSC-3 [12] = assay: Cytotoxicity against human HSC3 cells after 48 hrs; assay type: functional; settings: HSC-3, 48 h; summary of the method: as §2
HSC-3 [13] = assay: Ratio of melphalan CC50 to compound CC50 for human HSC3 cells; assay type: functional
HSC-2 [14] = assay: Ratio of melphalan CC50 to compound CC50 for human HSC2 cells; assay type: functional
HSC-4 [15] = assay: Ratio of melphalan CC50 to compound CC50 for human HSC4 cells; assay type: functional

Row | Structure (SMILES) | IC50 (HL-60(TB)) | IC50 (KM12) | IC50 (HCT-15) | CC50 (HSC-2 [1]) | growth inhibition (GI) (L1210) | Ratio [2] | Ratio (HSC-4 [3]) | growth inhibition (GI) (CCRF-CEM) | IC50 (HCT-116) | IC50 (HCC 2998) | CC50 at 48 h [4] | Ratio (HSC-2 [5]) | CC50 (HL-60 [6]) | Ratio (HL-60 [7]) | Ratio (HSC-3 [8]) | Ratio [9] | growth inhibition (GI) (MOLT-4) | CC50 at 48 h [10] | CC50 (HSC-4 [11]) | CC50 (HSC-3 [12]) | also measured
1 | O=C1/C(=C/c2ccccc2)CN(C(=O)/C=C/C(=O)N2C/C(=C\c3ccccc3)C(=O)/C(=C/c3ccccc3)C2)C/C1=C\c1ccccc1 | 450 nM | 210 nM | 830 nM | 78 nM | Active | 37.2 | 25.7 | Active | 130 nM | 220 nM | 17000 nM | 191 | 1200 nM | 12.4 | 24 | 52.9 | Active | 22000 nM | 580 nM | 620 nM | IC50 (COLO 205): 560 nM; IC50 (RPMI-8226): 50 nM; IC50 (K562): 320 nM; IC50 (SW-620): 220 nM; IC50 (HT-29): 250 nM
2 | O=C1/C(=C/c2ccccc2)CN(C(=O)c2ccccc2C(=O)N2C/C(=C\c3ccccc3)C(=O)/C(=C/c3ccccc3)C2)C/C1=C\c1ccccc1 | 210 nM | 210 nM | 350 nM | 26 nM | Active | 46.5 | 60 | Active | 30 nM | 200 nM | 5700 nM | 189 | 110 nM | 44.7 | 64.7 | 51.5 | Active | 8500 nM | 82 nM | 76 nM | Ratio (HSC-3 [13]): 329; Ratio (HSC-2 [14]): 335; Ratio (HSC-4 [15]): 390; IC50 (COLO 205): 210 nM; IC50 (RPMI-8226): 60 nM; IC50 (K562): 210 nM; IC50 (SW-620): 300 nM; IC50 (HT-29): 170 nM
3 | O=C1/C(=C/c2ccccc2)CN(C(=O)CCCCCCC(=O)N2C/C(=C\c3ccccc3)C(=O)/C(=C/c3ccccc3)C2)C/C1=C\c1ccccc1 | – | – | – | 170 nM | Active | 49.2 | 16.8 | Active | – | – | 13000 nM | 61.2 | 1300 nM | 8 | 49.5 | 55.7 | Active | 17000 nM | 620 nM | 210 nM | –
4 | O=C1/C(=C/c2ccccc2)CN(C(=O)CCC(=O)N2C/C(=C\c3ccccc3)C(=O)/C(=C/c3ccccc3)C2)C/C1=C\c1ccccc1 | 270 nM | 300 nM | 380 nM | 99 nM | Active | 35 | 38.2 | Active | 140 nM | 230 nM | 10000 nM | 92.6 | 410 nM | 22.4 | 39.9 | 60 | Active | 16000 nM | 240 nM | 230 nM | IC50 (COLO 205): 390 nM; IC50 (RPMI-8226): 60 nM; IC50 (K562): 220 nM; IC50 (SW-620): 260 nM; IC50 (HT-29): 240 nM
5 | O=C1/C(=C/c2ccccc2)CN(C(=O)CCCC(=O)N2C/C(=C\c3ccccc3)C(=O)/C(=C/c3ccccc3)C2)C/C1=C\c1ccccc1 | – | – | – | 71 nM | Active | 50.2 | 13 | Active | – | – | 2900 nM | 34.8 | 390 nM | 6.33 | 14.5 | 73.4 | Active | 3900 nM | 190 nM | 170 nM | –
6 | N[C@@H](Cc1ccc(N(CCCl)CCCl)cc1)C(=O)O [MELPHALAN] | – | – | – | 8700 nM | – | – | 6.56 | – | – | – | – | 24.1 | 1400 nM | 150 | 8.4 | – | – | – | 32000 nM | 25000 nM | –
